19 compounds from ChEMBL document CHEMBL4382215, “Synthesis of new ent-labdane diterpene derivatives from andrographolide and evaluation of their anti-inflammatory activities” (Eur J Med Chem, 2019) can be followed below.

Series [1] has as its system RAW264.7. The series is described as follows: Antiinflammatory activity in mouse RAW264.7 cells assessed as inhibition of LPS-induced nitric oxide production preincubated for 3 hrs followed by LPS addition and measured after 24 hrs by griess assay. In kind it is functional, cell-based. A digest of the protocol: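 RAW264.7 cells in 96-well plates were exposed to compounds over 0–100 µM for 3 h, then to LPS 1 µg/mL for 24 h. Controls were DMSO without LPS (vehicle) and DMSO with LPS (model). Nitrite in the medium was read with Griess reagent at 540 nm. Percent inhibition was calculated and IC50 derived; hydrocortisone was the positive control.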
Background: Nitrite, measured by Griess reagent, commonly stands in for NO production.

The subject of series [2] is RAW264.7. Put plainly: Inhibition of LPS-induced IkappaBalpha expression in mouse RAW264.7 cells at 5 to 20 uM preincubated for 3 hrs followed by LPS addition and measured after 24 hrs by Western blot analysis. In kind it is functional, cell-based. An outline of the steps:
(§1)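 RAW264.7 cells in 6-well plates were pretreated as for ELISA, then given LPS 1 µg/mL for 24 h and lysed with protease inhibitors. 30 µg total protein was run on 10% SDS-PAGE and blotted to nitrocellulose, blocked in 5% skim milk, and probed overnight at 4 °C. Primary antibodies were iNOS 1:200; COX-2, NF-κB, IκBα and p-IκBα 1:2000; β-actin 1:2000 as reference. Detection used HRP secondary and ECL; data from ≥3 independent experiments.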

Series [3] concerns RAW264.7. Put plainly: Inhibition of LPS-induced NFkappaB expression in mouse RAW264.7 cells at 5 to 20 uM preincubated for 3 hrs followed by LPS addition and measured after 24 hrs by Western blot analysis. In kind it is functional, cell-based. A digest of the protocol: as §1
In general terms: In western blotting, separated proteins are transferred to a membrane and probed.

Series [4] relates to RAW264.7. The series is described as follows: Antiinflammatory activity in mouse RAW264.7 cells assessed as inhibition of LPS-induced IL1beta production preincubated for 3 hrs followed by LPS addition and measured after 24 hrs by ELISA. Type of series: functional, cell-based. A digest of the protocol: (§2)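 Cells in 96-well plates were pretreated with DMSO or compound at 5, 10 and 20 µM for 3 h, then stimulated with LPS 1 µg/mL for 24 h. IL-1β and IL-6 in the medium were quantified by commercial ELISA, with OD read at […]. Results are mean ± SD of at least three independent experiments.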
In general terms: An ELISA detects its analyte on a solid surface through an enzyme-linked reagent.

Series [5] deals with T1, NF-kappa-B inhibitor alpha (Mus musculus) (UniProt Q9Z1E3).
T1 sequence (whole entry): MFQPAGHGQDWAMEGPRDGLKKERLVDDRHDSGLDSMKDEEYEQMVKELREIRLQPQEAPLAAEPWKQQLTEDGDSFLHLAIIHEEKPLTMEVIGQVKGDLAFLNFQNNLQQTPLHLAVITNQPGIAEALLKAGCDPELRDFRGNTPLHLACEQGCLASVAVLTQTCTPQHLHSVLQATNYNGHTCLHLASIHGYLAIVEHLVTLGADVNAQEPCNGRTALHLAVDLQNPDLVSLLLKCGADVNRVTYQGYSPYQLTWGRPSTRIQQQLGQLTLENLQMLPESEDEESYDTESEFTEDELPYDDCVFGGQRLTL
Put plainly: Inhibition of LPS-induced IkappaBalpha phosphorylation in mouse RAW264.7 cells at 5 to 20 uM preincubated for 3 hrs followed by LPS addition and measured after 24 hrs by Western blot analysis. Type of series: cell-based. An outline of the steps:
as §1

Series [6] has as its target Transcription factor p65 (Mus musculus) (UniProt Q04207). Put plainly: Inhibition of LPS-induced NFkappaB p65 nuclear translocation in mouse RAW264.7 cells at 10 uM preincubated for 2 hrs followed by LPS-stimulation and measured after 12 hrs by DAPI staining based immunofluorescence microscopic analysis. In kind it is cell-based. An outline of the steps: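 Cells grown in glass chambers were pretreated with DMSO or compound for 2 h, then given LPS 1 µg/mL for 12 h. They were fixed in 4% paraformaldehyde for 15 min, permeabilized with 0.25% Triton X-100, and labelled with p65 antibody plus AlexaFluor488 secondary. Nuclei were stained with DAPI at 37 °C for 30 min in the dark, and cells were imaged by fluorescence microscopy.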

The test system of series [7] is RAW264.7. The series is described as follows: Antiinflammatory activity in mouse RAW264.7 cells assessed as inhibition of LPS-induced iNOS expression at 5 to 20 uM preincubated for 3 hrs followed by LPS addition and measured after 24 hrs by Western blot analysis. Type of series: functional. A digest of the protocol:
as §1

In series [8] the test system is RAW264.7. The series is described as follows: Cytotoxicity against mouse RAW264.7 cells assessed as effect on cell viability at 3.125 to 100 uM after 24 hrs by CCK8 assay. The settings on record: raw264.7, 24 h. In kind it is cell-based. An outline of the steps:
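Cells were grown in DMEM with 10% FBS and penicillin/streptomycin at 37 °C, 5% CO2. For the assay they were seeded at 5×10^4 cells/well and exposed in serum-free medium to a range of compound concentrations for 24 h, with DMSO as vehicle. Viability was read by CCK-8, in triplicate.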

Series [9] has as its system RAW264.7. Put plainly: Antiinflammatory activity in mouse RAW264.7 cells assessed as inhibition of LPS-induced IL6 production preincubated for 3 hrs followed by LPS addition and measured after 24 hrs by ELISA. In kind it is functional, cell-based. An outline of the steps:
as §2

Series [10] deals with RAW264.7. Put plainly: Antiinflammatory activity in mouse RAW264.7 cells assessed as inhibition of LPS-induced COX2 expression at 5 to 20 uM preincubated for 3 hrs followed by LPS addition and measured after 24 hrs by Western blot analysis. In kind it is functional, cell-based. A digest of the protocol:
as §1

Calls of active or inactive are those of the source. The calls are words filed in the database; no cut-off is given here. Some results are limits rather than exact numbers.

Chain of Transcription factor p65 (Mus musculus) (Q04207 whole entry): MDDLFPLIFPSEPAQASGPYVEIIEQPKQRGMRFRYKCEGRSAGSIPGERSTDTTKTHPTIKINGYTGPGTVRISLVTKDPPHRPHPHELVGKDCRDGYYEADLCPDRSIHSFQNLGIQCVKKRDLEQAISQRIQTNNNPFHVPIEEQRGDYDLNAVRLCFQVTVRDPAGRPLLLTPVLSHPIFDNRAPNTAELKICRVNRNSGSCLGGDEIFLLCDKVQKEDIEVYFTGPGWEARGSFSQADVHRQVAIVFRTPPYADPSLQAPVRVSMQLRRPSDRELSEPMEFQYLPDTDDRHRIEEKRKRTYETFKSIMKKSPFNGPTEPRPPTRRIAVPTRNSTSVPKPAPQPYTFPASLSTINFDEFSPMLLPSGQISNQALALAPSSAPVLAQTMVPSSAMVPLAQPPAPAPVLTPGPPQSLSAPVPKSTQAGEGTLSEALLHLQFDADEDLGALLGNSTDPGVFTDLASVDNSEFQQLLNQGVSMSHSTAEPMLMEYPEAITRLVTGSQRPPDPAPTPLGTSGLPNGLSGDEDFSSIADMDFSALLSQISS

What is called IC50 is the concentration at which inhibition is half-maximal. As to `C=C1CCC2[C@](C)(CO)[C@H](O)CC[C@@]2(C)[C@@H]1CCOc1ccc(Br)cc1` (stereo partly drawn), the IC50 in [1] was found to be 40.2 µM.

As to `C=C1CCC2[C@](C)(CO)[C@H](O)CC[C@@]2(C)[C@@H]1CCOc1ccc2ccc(=O)oc2c1` (stereo partly drawn), the IC50 in series [1] is over 50 µM.

In the case of `C=C1CC[C@@H]2[C@](C)(CO)[C@H](O)CC[C@@]2(C)[C@@H]1C/C=C1/C(=O)OC[C@H]1O` [ANDROGRAPHOLIDE], the IC50 in series [1] was found to be 8.81 µM.

Regarding `C=C1CCC2[C@](C)(CO)[C@H](O)CC[C@@]2(C)[C@@H]1CCn1cnc2c(N)ncnc21` (stereo partly drawn), the IC50 in [1] was over 100 µM.

For the compound `C=C1CCC2[C@](C)(CO)[C@H](O)CC[C@@]2(C)[C@@H]1CCOc1ccc2oc(-c3ccccc3)cc(=O)c2c1` (stereo partly drawn), the half-maximal inhibitory concentration (IC50) in series [1] was over 100 µM.

With `C=C1CCC2[C@](C)(CO)[C@H](O)CC[C@@]2(C)[C@@H]1CCOc1ccc(Oc2ccccc2)cc1` (stereo partly drawn), the IC50 in series [1] is 12.8 µM.

Take `C=C1CCC2[C@](C)(CO)[C@H](O)CC[C@@]2(C)[C@@H]1CCOc1ccc(-c2cc(=O)c3cc(C)ccc3o2)cc1` (stereo partly drawn): the IC50 in series [1] is over 100 µM.

Turning to `C=C1CCC2[C@](C)(CO)[C@H](O)CC[C@@]2(C)[C@@H]1CCOc1ccccc1O` (stereo partly drawn), in series [1], the IC50 came to 47.7 µM.

Take `C=C1CCC2[C@](C)(CO)[C@H](O)CC[C@@]2(C)[C@@H]1CCOC(=O)c1ccccc1` (stereo partly drawn): in series [1], the IC50 is over 100 µM.

On to `C=C1CCC2[C@](C)(CO)[C@H](O)CC[C@@]2(C)[C@@H]1CCOC(=O)c1cccnc1` (stereo partly drawn), for which the IC50 in series [1] was over 50 µM.

`C=C1CCC2[C@](C)(CO)[C@H](O)CC[C@@]2(C)[C@@H]1CCn1cncn1` (stereo partly drawn): the IC50 in series [1] was over 100 µM.

Turning to `C=C1CCC2[C@](C)(CO)[C@H](O)CC[C@@]2(C)[C@@H]1CCOc1ccc([N+](=O)[O-])cc1` (stereo partly drawn), the inhibition result in series [2], in series [3], in series [5], in series [6] and in series [10] was “Active” each time. Also, the inhibition entry in series [4] and in series [9] was “Dose-dependent effect” each time. For the same compound, in series [7], the “inhibition (INH)” value is listed as 100%. In addition, in series [8], the Activity result is given as “Non-Toxic”. The IC50 in [1] was determined as 3.38 µM.

With `C=C1CCC2[C@](C)(CO)[C@H](O)CC[C@@]2(C)[C@@H]1CCn1ccc(=O)[nH]c1=O` (stereo partly drawn), the IC50 in series [1] was over 100 µM.

Turning to `C=C1CCC2[C@](C)(CO)[C@H](O)CC[C@@]2(C)[C@@H]1CCn1c(N)nccc1=O` (stereo partly drawn), the IC50 in series [1] is over 100 µM.

As for `C=C1CCC2[C@](C)(CO)[C@H](O)CC[C@@]2(C)[C@@H]1CCOc1ccc(C(C)(C)C)cc1` (stereo partly drawn), the IC50 in series [1] was found to be 35.8 µM.

Take `C=C1CCC2[C@](C)(CO)[C@H](O)CC[C@@]2(C)[C@@H]1CCOc1cccc2ccccc12` (stereo partly drawn): in series [1], the IC50 was found to be 44.7 µM.

In the case of `C=C1CCC2[C@](C)(CO)[C@H](O)CC[C@@]2(C)[C@@H]1CCn1ccnc1` (stereo partly drawn), the IC50 in [1] is over 50 µM.

Take `C=C1CCC2[C@](C)(CO)[C@H](O)CC[C@@]2(C)[C@@H]1CCOC(=O)c1ccccc1[N+](=O)[O-]` (stereo partly drawn): in series [1], the IC50 is 35.2 µM.

As to `C=C1CCC2[C@](C)(CO)[C@H](O)CC[C@@]2(C)[C@@H]1CCOC(=O)c1ccc([N+](=O)[O-])cc1` (stereo partly drawn), the IC50 in [1] is 37.3 µM.
